Compound activity from PubChem BioAssay.
mABHD4 FP – inhibitors of mouse ABHD4; Q8VD66; purified mABHD4, FP-Rh probe fluorescence polarization; inhibition, % at 8.92 µM; 0.54% of 370,000 active; AID 720543;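 active = inhibition exceeding the mean over every tested compound plus 3 SD, cut at about 30% in these data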
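Test system: mABHD4 protein | Buffer or medium: HEPES pH 7.0 buffer, 150 mM NaCl, 0.01% Pluronic F-127 | Probe or stimulus: FP-Rh fluorescent activity-based probe, added after compound pre-incubation | Timing: Pre-incubation 45 min, probe exposure 60 min, at 25 °C | Technique: Fluorescence polarization, excitation 525 nm, emission 598 nm, BODIPY TMR filters | Repeats: Single well per compound (singlicate)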
LEDGF integ inh – blocks HIV-1 LEDGF/p75-dependent DNA integration; AID 743269; 0.64% of 370,000 active; TR-FRET IN-LEDGF/p75 DNA integration, Eu/Cy5; inhibition, % at 3.7 µM;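 active = inhibition above the screen-wide mean plus 3 SD, cut at about 13% in these data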;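 also: signal is the Cy5 over europium emission ratio at 671 and 618 nm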
TDP2 inh – TDP2 (human) inhibition, absorbance primary screen; O95551; recombinant TDP2, T5PNP hydrolysis, p-nitrophenol absorbance 415 nm; inhibition, % at 12.8 µM; 0.34% of 370,000 active; AID 720702;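 active = inhibition above the mean of all tested compounds plus 3 SD, set per campaign, cut at about 25% in these data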
Target sequence (O95551 whole entry, looked up): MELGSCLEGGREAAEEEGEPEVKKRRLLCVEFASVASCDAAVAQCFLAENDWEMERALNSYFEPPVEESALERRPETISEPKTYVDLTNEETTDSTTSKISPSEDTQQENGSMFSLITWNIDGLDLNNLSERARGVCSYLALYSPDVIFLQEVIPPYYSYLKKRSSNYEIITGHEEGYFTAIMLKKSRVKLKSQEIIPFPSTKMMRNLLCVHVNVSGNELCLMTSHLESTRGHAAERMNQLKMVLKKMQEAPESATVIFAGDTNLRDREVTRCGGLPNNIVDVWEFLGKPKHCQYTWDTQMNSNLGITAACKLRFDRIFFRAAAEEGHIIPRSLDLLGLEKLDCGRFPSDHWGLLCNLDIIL
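Assay system: Recombinant human TDP2 | Quantity: 120 nM TDP2 per well | Incubation: 2 h at 37 °C | Signal: Epi absorbance | Evaluation: Percent inhibition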
SIAE inh – inhibitors of human sialic acid acetylesterase SIAE; 0.69% of 370,000 active; Q9HAT2; inhibition, % at 9.66 µM; SIAE FP-Rh probe binding, fluorescence polarization;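 active = inhibition above a cutoff: mean of compounds within the control limits plus 3 SD of those, cut at about 17% in these data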
TCR CD3 inh – blocks the human TCR-CD3 interaction | 0.37% of 360,000 active | inhibition, % at 9.4 µM | TAMRA-labeled TCR probe fluorescence, biochemical | AID 651800; in the data active = inhibition above about 19%;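 also: recombinant mutant TCR 2C K166C tagged with TAMRA read by polarization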
HTRA1 inhibitor – blocks human HTRA1 serine peptidase; Q92743; recombinant HTRA1, FP-rhodamine activity-based probe, fluorescence polarization; inhibition, % at 5.96 µM; 0.5% of 340,000 active; in the data active = inhibition above about 36%
HTRA1 conf – confirmation of human HTRA1 inhibitors; shares compounds with HTRA1 inhibitor; recombinant HTRA1, FP-rhodamine activity-based probe, fluorescence polarization; inhibition, % at 5.96 µM; 66% of 1,600 active; AID 540248;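 active = mean inhibition over three repeats above a set limit taken from the earlier primary screen, cut at about 37% in these data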;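 also: inhibitors block probe binding so polarization drops and inhibition rises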
Each line names hits and unclear results; the compound was inactive in the other large screens (follow-up assays come after a bar, where shown). Rows were chosen to be rich in hits. Some 2.2% of all compounds tested hit in one or more screens of this group.

CC(=O)c1ccc(NC(=O)CC2Nc3cccc4cccc(c34)NC2=O)cc1 (configuration not stated)	HTRA1 inhibitor 57 | HTRA1 conf inactive
CC[C@H](NC(=O)[C@@H](Cc1ccccc1)NC(=O)[C@H]1O[C@@H](n2ccc(=O)[nH]c2=O)[C@H](O)[C@@H]1O)c1ccccc1	none (no result: HTRA1 inhibitor)
Cc1cc2ccccc2n1CCNC(=O)c1ccc(Br)o1	HTRA1 inhibitor 56.9 | HTRA1 conf inactive
CCc1ccc2c(c1)C1(NN=C(c3ccc(C)cc3)S1)C(=O)N2 (configuration not stated)	HTRA1 inhibitor 37 | HTRA1 conf 53
CN1/C(=C/C=C/c2n(C)c3cc([N+](=O)[O-])c([N+](=O)[O-])cc3[n+]2C)C(C)(C)c2ccccc21	HTRA1 inhibitor 42.1 | HTRA1 conf 41.5
O=[N+]([O-])c1cc(Br)cc(C=Nc2ccc3c(c2)OCO3)c1O	none
CCOC(=O)c1c(C)oc2c(CC(=O)c3ccccc3)c(Cl)c(O)c(O)c12	HTRA1 inhibitor 46 | HTRA1 conf inactive
CNS(=O)(=O)c1cc(N)ccc1C	none
COc1cccc(NC(=O)CCC(=O)N2CC(C)Oc3ccc(C)cc32)c1 (configuration not stated)	none
CC(C)(C)n1cnc2cc(NCc3ccccc3O)ccc21	HTRA1 inhibitor 46 | HTRA1 conf inactive
COc1cc(/C=N/Nc2ccc(Cl)cc2)ccc1OC(=O)c1cccs1	HTRA1 inhibitor 47.2 | HTRA1 conf 67.5
COc1cc(/C=N/Nc2nc(N3CCCC3)nc(N3CCCC3)n2)ccc1O	none
Cc1cc(=O)oc2cc(OC(C)C(=O)NCC3CCC(C(=O)O)CC3)ccc12 (configuration not stated)	none
Cc1nc(N)sc1N=Nc1ccccc1C(F)(F)F	HTRA1 inhibitor 40 | HTRA1 conf inactive
CCOC(=O)Nc1ccc(NCc2ccc(F)cc2)nc1N	HTRA1 inhibitor 60 | HTRA1 conf inactive
COC(=O)c1ccc(N)c2c(N)ccc(C(=O)OC)c12	none (no result: HTRA1 inhibitor)
COc1cccc(N=Nc2ccc3cccnc3c2O)c1	HTRA1 inhibitor 77 | HTRA1 conf 77
Cc1cc(NC(c2ccc(Cl)cc2)c2ccc3cccnc3c2O)no1 (configuration not stated)	HTRA1 inhibitor 48.5 | HTRA1 conf 50.7
CSc1ccc(-c2cnc(N3CCC(C(N)=O)CC3)s2)cc1	none (no result: TCR CD3 inh, HTRA1 inhibitor)
CC(C)c1ccc(S(=O)(=O)N2CCN(CC(=O)c3ccc(O)c(O)c3)CC2)cc1	LEDGF integ inh 36, HTRA1 inhibitor 38 | HTRA1 conf inactive
COc1ccc(C(NC(=O)C(C)C)c2ccc3cccnc3c2O)cc1 (configuration not stated)	none
COc1ccc(/C=C/C(=O)O)cc1S(=O)(=O)NCc1ccccc1	LEDGF integ inh 88
CC1(C)CC(=O)C2=C(C1)Nc1cc(Cl)ccc1S2	none
Cc1cc2ccccc2n1CCNC(=O)COc1ccccc1	HTRA1 inhibitor 49.1 | HTRA1 conf inactive
Nc1c(C(=O)Nc2ccc(F)cc2)sc2nc(-c3ccco3)ccc12	none
O=C(N/N=C/c1cccc([N+](=O)[O-])c1)c1cccc2cc[nH]c12	none
Cc1onc(-c2ccccc2Cl)c1C(=O)NCCn1c(C)cc2ccccc21	HTRA1 inhibitor 48 (no result: mABHD4 FP, LEDGF integ inh, TDP2 inh, SIAE inh, TCR CD3 inh)
CCc1csc(N2[C@H](CN(CCOC)S(=O)(=O)c3ccccc3[N+](=O)[O-])[C@H](c3ccccc3)[C@@H]2CO)n1	none (no result: TCR CD3 inh, HTRA1 inhibitor)
CCOC(=O)c1c(CN2CCCCC2)n(C)c2cc(Br)c(O)c(CN(C)C)c12	none (no result: mABHD4 FP, LEDGF integ inh, TDP2 inh, SIAE inh, TCR CD3 inh)
CC1CC2OC2CC1COC(=O)C1CC2OC2CC1C (configuration not stated)	none
COc1cc(/C=C(\C#N)C(=O)NCCc2ccccc2)cc(OC)c1O	none
Cc1noc(C)c1CSCC(=O)Nc1nc2c(F)cc(F)cc2s1	none
O=C1NC(=O)C2(N1)c1ccccc1-c1ccccc12	none
